# RGS4 pot: RGS4 potentiation or activation. HEK293 M3R/inducible RGS4, carbachol calcium flux Fluo4; active compounds read low. B-score at 10 µM. 0.92% of 310,000 active;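 active = B-score of the integrated calcium signal more than 4 SD below the library mean, with starting fluorescence not abnormally high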;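 note: negative B-score means reduced calcium response which marks RGS4 activation or potentiation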
#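 Material: Inducible-RGS4 HEK293 cells carrying M3 receptor; also added: carbachol at ECmax as muscarinic agonist stimulus; incubation: compound preincubation 20 min at room temperature before agonist; signal: Fluo4-AM (2 µM) calcium-flux fluorescence, kinetic read; measure: integrated calcium ratio converted to B score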
# MrgX1 ag: activates human MrgX1 receptor signaling | MrgX1-HEK293 cells, Fluo-4 calcium fluorescence, agonist mode; active compounds read high | 0.44% of 310,000 active | B-score at 10 µM | AID 588627;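 active = calcium response B-score plate-corrected fluorescence ratio at least 3 library SD, with starting fluorescence B-score inside 5 SD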
# Target sequence (Q96LB2 whole entry, looked up): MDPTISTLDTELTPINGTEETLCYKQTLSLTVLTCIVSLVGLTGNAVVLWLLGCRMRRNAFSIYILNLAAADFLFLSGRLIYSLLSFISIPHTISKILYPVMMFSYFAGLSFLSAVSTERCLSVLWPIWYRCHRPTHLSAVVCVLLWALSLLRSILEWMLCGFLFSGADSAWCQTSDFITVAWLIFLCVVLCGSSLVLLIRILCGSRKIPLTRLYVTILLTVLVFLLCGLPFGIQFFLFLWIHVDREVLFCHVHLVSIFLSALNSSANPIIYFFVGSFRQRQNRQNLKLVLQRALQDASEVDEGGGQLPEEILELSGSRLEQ
#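 Assay system: stable human MrgX1 HEK293 cell line. Quantity: 15,000 cells per well. Schedule: cells plated overnight, dye loaded 0.5 h 37 °C, 0.5 h room temperature. Detection: Fluo-4 NW calcium-flux fluorescence, kinetic read. Read-out basis: peak-minus-minimum fluorescence over baseline, converted to B scores. Control set: positive and negative control wells on each plate.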
# RGS4 inh: inhibitors of human RGS4. P49798. HEK293 M3R/RGS4 inducible, Fluo-4 calcium flux; active compounds read high; triggered by carbachol at its EC20. B-score at 10 µM. 0.45% of 310,000 active. AID 463165;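 active = B-score, a plate-corrected calcium signal, over three deviations above library mean, with baseline fluorescence within five deviations of library mean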;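 note: RGS4 expression induced by doxycycline in cells with stable M3 receptor; B-score is computed from the integrated fluorescence ratio over baseline after carbachol; higher B-score means a larger calcium signal and so more RGS4 inhibition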
# Target sequence (P49798 whole entry, looked up): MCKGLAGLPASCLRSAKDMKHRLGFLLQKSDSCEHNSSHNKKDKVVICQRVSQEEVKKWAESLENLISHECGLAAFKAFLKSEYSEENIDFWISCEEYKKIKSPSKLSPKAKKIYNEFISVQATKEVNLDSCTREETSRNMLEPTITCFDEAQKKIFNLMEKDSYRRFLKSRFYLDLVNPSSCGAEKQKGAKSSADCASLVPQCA
# MrgX1 PAM: allosterically activates human MrgX1 receptor signaling. 0.63% of 310,000 active. MrgX1-HEK293, Fluo-4 calcium flux, FDSS; active compounds read high. B-score at 10 µM. Q96LB2. AID 588675;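 active = plate-corrected calcium response at least 3 library SD above typical, normal starting fluorescence, not activating the receptor alone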;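 note: compound read alongside a low EC10 to EC30 dose of BAM8-22 agonist; peak minus trough fluorescence over baseline measured at the second addition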
# MrgX1 antagonist: blocks BAM8-22 activation of human MrgX1 receptor; 1.3% of 310,000 active; Q96LB2; B-score at 10 µM; MRGX1-HEK293 calcium flux, Fluo-4, BAM8-22 antagonism; active compounds read low;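 active = calcium-response B-score plate-corrected more than 3 library SD below zero, starting fluorescence within 5 deviations, no agonist response on first addition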;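 note: peak minus trough fluorescence over baseline after final BAM8-22 challenge near maximal dose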
# MrgX1 ant reconf: reconfirmed antagonist of human MrgX1 receptor signaling. remaining BAM8-22 calcium response % of control (active compounds read low), % at 10 µM. MrgX1-HEK293, BAM8-22 calcium flux, Fluo-4; active compounds read low. 19% of 2,300 active. shares compounds with MrgX1 antagonist;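 active = remaining agonist calcium response no higher than 100% minus 3 SD of agonist-only control wells, with starting fluorescence near control levels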;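 note: agonist BAM8-22 given at a near maximal EC90 to ECmax level; peak minus minimum fluorescence divided by baseline after agonist addition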
# HEK293 Ca flux: MrgX1 antagonist counter-screen hit in parental HEK293 cells | Fluo-4 calcium fluorescence, FDSS | 2% of 4,000 active | fluorescence ratio F(max-min)/F0 at 10 µM | shares compounds with MrgX1 antagonist;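 active = duplicate-averaged calcium fluorescence ratio at least three times the standard deviation of buffer wells, a nonspecific response in parental cells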
# HEK293 Ca counter: MrgX1 allosteric activator counter-screen hit in parental HEK293 cells; shares compounds with MrgX1 antagonist; parental HEK293 calcium flux, Fluo-4 fluorescence ratio; active compounds read high; fluorescence ratio F(max-min)/F0 at 10 µM; 0.4% of 4,000 active; AID 624114;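 active = calcium fluorescence ratio, averaged over duplicates, at least 3 SD of the buffer-well ratio, meaning a nonspecific response in receptor-free cells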;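 note: untransfected parental HEK293 lacking MrgX1 used as counterscreen for MrgX1 allosteric activators; fluorescence change taken during the second addition on a kinetic imager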
# HEK293 Ca cntr2: MrgX1 activator counter-screen hit in parental HEK293 cells; 8.7% of 4,000 active; fluorescence ratio F(max-min)/F0 at 10 µM; Fluo-4 calcium fluorescence (FDSS); active compounds read high; shares compounds with MrgX1 antagonist;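 active = calcium fluorescence ratio at least three times the spread of buffer wells, meaning a non-specific response in parental cells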
# Numbers without * were called inactive; i = inactive; . = no result given. Shown are actives, neighbours in structure and some others; about 3.5% of the full set was active somewhere.
SMILES,RGS4 pot,MrgX1 ag,RGS4 inh,MrgX1 PAM,MrgX1 antagonist,MrgX1 ant reconf,HEK293 Ca flux,HEK293 Ca counter,HEK293 Ca cntr2
O=c1c2c([N+](=O)[O-])cc([N+](=O)[O-])cc2sn1-c1ccc(Br)cc1,.,i,.,i,i,.,.,.,.
O=C(CN1C(=O)CSc2ccc(S(=O)(=O)N3CCOCC3)cc21)NCc1ccc(Cl)cc1,i,i,i,i,i,.,.,.,.
CC(=O)N1CCN(c2ccc(NC(=O)COc3ccc(Cl)cc3Cl)cc2)CC1,i,i,i,i,-7*,85%*,i,i,i
O=C(CNC(=S)NC(=O)c1ccc(F)cc1)c1ccccc1,i,i,i,i,-4.7*,i,i,i,i
COc1ccccc1C(=O)N1C(CC(=O)Nc2cc(Cl)ccc2C)C(=O)NC2CCCCC21 (configuration not stated),i,i,i,i,-4.7*,i,i,i,i
COC(=O)/C(=C\Nc1ccccc1N)c1ncc(C(F)(F)F)cc1Cl,i,i,i,i,-4.5*,i,i,i,i
COC(=O)c1ccccc1NC(=O)c1cc2sccc2n1C,i,i,i,i,-7.3*,85%*,i,i,i
Cc1cccc(CCNC(=O)Cc2ccc(NC3=NC4CS(=O)(=O)CC4S3)cc2)c1 (configuration not stated),i,i,i,i,i,.,.,.,.
COC(=O)c1sccc1NC(=S)N1C(C)CCCC1C (configuration not stated),i,i,i,i,i,.,.,.,.
Cc1ccc(C)c(S(=O)(=O)C(C#N)c2nc3ccccc3nc2N2CC(C)OC(C)C2)c1 (configuration not stated),i,i,i,i,-7.4*,81%*,i,i,56*
COC(=O)c1ccc(NC(=O)CSc2ccccc2)cc1,i,i,i,i,-5.9*,i,i,i,i
COc1ccc2cc(C(C)C(=O)NC3CCC(O)CC3)ccc2c1 (configuration not stated),i,i,i,i,i,.,.,.,.
COc1ccccc1OCC(=O)Nc1nnc(C2CCCC2)s1,i,i,i,i,i,.,.,.,.
Cc1ccc(N2C(=O)C(O)(C(F)(F)F)C3=C2CC(C)(C)CC3=O)cc1C (configuration not stated),i,i,i,i,i,.,.,.,.
COc1cccc(OCCCOc2ccccc2C(C)C)c1,i,i,i,i,-6.9*,i,i,i,i
CCOc1ccc(-n2c(SCC(=O)Nc3cc(C)on3)nc3c(c2=O)SCC3)cc1,i,i,i,i,i,.,.,.,.
O=S(=O)(c1ccc(N2CCN(CCO)CC2)nc1)N1CCOCC1,i,i,i,i,i,.,.,.,.
CC(C)Nc1ncnc2c1cnn2-c1ccccc1,i,i,i,i,-4.9*,i,i,i,i
COc1cc([N+](=O)[O-])ccc1NC(=O)Nc1cccnc1,i,i,i,i,i,.,.,.,.
O=C(NCCCN1CCCC1)c1cc2c(Cl)nc3ccccc3c2s1,i,i,i,i,-7.7*,i,i,i,i
CCC1CCCCN1C(=O)NC(=O)c1ccccc1 (configuration not stated),i,i,i,i,i,.,.,.,.

# Screening data: PubChem BioAssay, Johns Hopkins Ion Channel Center
